Assays:
[1] = tested on: Rattus norvegicus; assay: Anti-inflammatory activity in Sprague-Dawley rat assessed as inhibition of LPS-induced neutrophilia at 1000 ug/kg, it administered as suspension with Penn-Century micro-sprayer aerosolizer dosed 1 hrs before LPS challenge and measured 5 hrs post dose; format: functional; details: inhaled or nasal
How it was run: (§1)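 Suspensions in PBS/0.2% Tween 80 were homogenized, with lower doses made by 1:10 dilutions. 0.2 mL was given intratracheally by MicroSprayer to isoflurane-anesthetized fasted male Sprague-Dawley rats (230–280 g). At 1 or 18 h, rats received nebulized LPS (30 mL of a 1:100 PBS dilution of 100 mg/10 mL stock) over 40 min. Four hours later, BAL neutrophils were counted by flow cytometry.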

[2] = target: T1, Adenosine receptor A1 (Homo sapiens, UniProt P30542); assay: Antagonist activity at adenosine A1 receptor (unknown origin)
T1 sequence (P30542 whole entry): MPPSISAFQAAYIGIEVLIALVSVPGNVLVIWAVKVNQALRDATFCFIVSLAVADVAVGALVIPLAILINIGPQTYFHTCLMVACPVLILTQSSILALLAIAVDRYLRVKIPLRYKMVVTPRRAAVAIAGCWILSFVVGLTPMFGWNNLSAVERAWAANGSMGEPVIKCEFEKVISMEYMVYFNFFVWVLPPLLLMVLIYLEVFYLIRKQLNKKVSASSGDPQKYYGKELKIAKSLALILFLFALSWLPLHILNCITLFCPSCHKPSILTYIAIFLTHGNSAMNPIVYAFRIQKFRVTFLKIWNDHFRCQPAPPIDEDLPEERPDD

[3] = Inhibition of PDE4 in human whole blood assessed as reduction in LPS-induced TNFalpha production incubated for 24 hrs by ELISA; format: tissue-based
How it was run: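 Human whole blood was preincubated with LPS (final 1 μg/mL) for 10 min at 37 °C with rocking. 200 μL was added to wells holding increasing inhibitor concentrations in 100% DMSO. Plates were incubated 24 h at 37 °C under agitation, then placed on ice, diluted with PBS and centrifuged at 800g, 4 °C, for 15 min before TNF-α measurement.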

[4] = Inhibition of PDE4 in PBMC (unknown origin) assessed as reduction in LPS-induced TNFalpha production incubated for 24 hrs by ELISA; details: Homo sapiens
[5] = target: T2, Adenosine receptor A2b (Homo sapiens, UniProt P29275); assay: Antagonist activity at adenosine A2b receptor (unknown origin)
T2 sequence (P29275 whole entry): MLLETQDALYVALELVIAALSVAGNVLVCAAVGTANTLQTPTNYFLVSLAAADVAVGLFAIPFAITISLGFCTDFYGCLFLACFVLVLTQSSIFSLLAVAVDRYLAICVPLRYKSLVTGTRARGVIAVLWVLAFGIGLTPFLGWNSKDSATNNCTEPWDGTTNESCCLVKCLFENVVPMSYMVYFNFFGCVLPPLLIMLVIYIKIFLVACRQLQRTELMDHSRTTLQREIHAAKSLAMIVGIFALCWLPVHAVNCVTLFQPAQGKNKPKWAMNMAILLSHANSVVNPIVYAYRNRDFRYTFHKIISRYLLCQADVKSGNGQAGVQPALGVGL

[6] = target: Adenosine receptor A2a (Homo sapiens, UniProt P29274); assay: Antagonist activity at adenosine A2a receptor (unknown origin)
[7] = tested on: Rattus norvegicus; assay: Anti-inflammatory activity in Sprague-Dawley rat assessed as inhibition of LPS-induced neutrophilia at 10 to 1000 ug/kg, it administered as suspension with Penn-Century micro-sprayer aerosolizer dosed 1 hrs before LPS challenge and measured 5 hrs post dose; format: functional; details: inhaled or nasal; how it was run: as §1
[8] = tested on: Rattus norvegicus; assay: Anti-inflammatory activity in Sprague-Dawley rat assessed as inhibition of LPS-induced neutrophilia at 1000 ug/kg, it administered as suspension with Penn-Century micro-sprayer aerosolizer dosed 18 hrs before LPS challenge and measured 22 hrs post dose; format: functional; details: inhaled or nasal; how it was run: as §1
[9] = Drug metabolism in human liver S9 fraction assessed as glucuronidation in presence of PAPS and UDPGA incubated for 20 mins; format: ADME, subcellular; details: read-out: Drug metabolism
[10] = tested on: Rattus norvegicus; assay: Anti-inflammatory activity in Sprague-Dawley rat assessed as inhibition of LPS-induced neutrophilia at 25 ug/kg, it administered as suspension with Penn-Century micro-sprayer aerosolizer dosed 1 hrs before LPS challenge and measured 5 hrs post dose; format: functional; details: inhaled or nasal; how it was run: as §1
[11] = tested on: Rattus norvegicus; assay: Anti-inflammatory activity in Sprague-Dawley rat assessed as inhibition of LPS-induced neutrophilia at 100 ug/kg, it administered as suspension with Penn-Century micro-sprayer aerosolizer dosed 18 hrs before LPS challenge and measured 22 hrs post dose; format: functional; details: inhaled or nasal; how it was run: as §1
[12] = tested on: Rattus norvegicus; assay: Anti-inflammatory activity in Sprague-Dawley rat assessed as inhibition of LPS-induced neutrophilia at 100 ug/kg, it administered as suspension with Penn-Century micro-sprayer aerosolizer dosed 1 hrs before LPS challenge and measured 5 hrs post dose; format: functional; details: inhaled or nasal; how it was run: as §1
[13] = tested on: Rattus norvegicus; assay: Anti-inflammatory activity in Sprague-Dawley rat assessed as inhibition of LPS-induced neutrophilia at 300 ug/kg, it administered as suspension with Penn-Century micro-sprayer aerosolizer dosed 18 hrs before LPS challenge and measured 22 hrs post dose; format: functional; details: inhaled or nasal; how it was run: as §1

Sequence of Adenosine receptor A2a (P29274 whole entry): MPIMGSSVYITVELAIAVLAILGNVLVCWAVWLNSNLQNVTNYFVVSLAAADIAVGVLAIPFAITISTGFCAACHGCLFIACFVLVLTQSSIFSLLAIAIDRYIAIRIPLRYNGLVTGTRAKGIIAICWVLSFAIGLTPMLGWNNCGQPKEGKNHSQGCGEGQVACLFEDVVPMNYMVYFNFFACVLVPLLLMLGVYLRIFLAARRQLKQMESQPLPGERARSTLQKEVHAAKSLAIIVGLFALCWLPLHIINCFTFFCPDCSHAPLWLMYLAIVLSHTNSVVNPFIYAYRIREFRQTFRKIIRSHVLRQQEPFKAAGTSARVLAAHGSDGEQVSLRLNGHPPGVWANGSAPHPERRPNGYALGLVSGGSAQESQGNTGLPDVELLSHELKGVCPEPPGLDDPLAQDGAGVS

| Structure (SMILES) | IC50 [2] | IC50 [3] | IC50 [4] | IC50 [5] | IC50 [6] | further results |
| --- | --- | --- | --- | --- | --- | --- |
| CCn1nc(-c2cccc(-c3ccc(CC(=O)O)cc3)c2)cc(NC(=O)Nc2c(Cl)cncc2Cl)c1=O | 184 nM | 257 nM | 0.68 nM | > 1000 nM | > 1000 nM | inhibition in vivo at 1 mg/kg [1]: 80%; ED50 [7]: 0.149 mg/kg; inhibition in vivo at 1 mg/kg [8]: 10%; metabolised at 20 min [9]: 32% |
| CCn1nc(-c2cccc(Br)c2)cc(NC(=O)Nc2c(Cl)cncc2Cl)c1=O | – | – | 3.7 nM | – | – | – |
| CCOc1cc(C(=O)NC2CC2)cc(-c2cccc(-c3cc(NC(=O)Nc4c(Cl)cncc4Cl)c(=O)n(CC)n3)c2)c1 | 59 nM | – | 0.24 nM | > 1000 nM | > 1000 nM | inhibition in vivo at 0.025 mg/kg [10]: 26% |
| CCn1nc(-c2cccc(-c3cc(C(=O)NCC[C@H]4CCCN4C)cc(C(=O)NC4CC4)c3)c2)cc(NC(=O)Nc2c(Cl)cncc2Cl)c1=O | 399 nM | – | 0.3 nM | 146 nM | > 1000 nM | inhibition in vivo at 0.025 mg/kg [10]: 42%; inhibition in vivo at 0.1 mg/kg [11]: 37% |
| CCn1nc(-c2cccc(-c3ccc(O)nc3)c2)cc(NC(=O)Nc2c(Cl)cncc2Cl)c1=O | – | 100 nM | 1.1 nM | – | – | – |
| CCn1nc(-c2cccc(-c3cc(C(=O)NCCN4CCCCC4)cc(C(=O)NC4CC4)c3)c2)cc(NC(=O)Nc2c(Cl)cncc2Cl)c1=O | > 1000 nM | – | 0.35 nM | 95 nM | > 1000 nM | inhibition in vivo at 0.025 mg/kg [10]: 25% |
| CCn1nc(-c2cccc(-c3cccc(C(=O)NCCCCCCCN(C)CCO)c3)c2)cc(NC(=O)Nc2c(Cl)cncc2Cl)c1=O | 13 nM | 57 nM | 0.24 nM | 206 nM | 41 nM | inhibition in vivo at 0.1 mg/kg [12]: 79%; inhibition in vivo at 1 mg/kg [8]: 27% |
| CCn1nc(-c2cccc(-c3ccc(O)cc3F)c2)cc(NC(=O)Nc2c(Cl)cncc2Cl)c1=O | – | 154 nM | 2.9 nM | – | – | metabolised at 20 min [9]: 27% |
| CCn1nc(-c2cccc(-c3cncc(C(=O)O)c3)c2)cc(NC(=O)Nc2c(Cl)cncc2Cl)c1=O | – | – | 11.6 nM | – | – | metabolised at 20 min [9]: 35% |
| CCn1nc(-c2ccccc2)c(C(C)=O)c(Nc2ccc(C(=O)O)cc2)c1=O | – | – | 21 nM | – | – | – |
| CCn1nc(-c2cccc(-c3ccccc3O)c2)cc(NC(=O)Nc2c(Cl)cncc2Cl)c1=O | – | 75 nM | 1.4 nM | – | – | metabolised at 20 min [9]: 1.7% |
| CCn1nc(-c2cccc(-c3cc(C(=O)NCCO)cc(C(=O)NCCN4CCCCC4)c3)c2)cc(NC(=O)Nc2c(Cl)cncc2Cl)c1=O | > 1000 nM | – | 0.31 nM | > 268 nM | > 1000 nM | inhibition in vivo at 0.025 mg/kg [10]: 33% |
| CCn1nc(-c2cccc(-c3cccc(O)c3F)c2)cc(NC(=O)Nc2c(Cl)cncc2Cl)c1=O | – | – | 0.8 nM | – | – | – |
| CCn1nc(-c2cccc(-c3ccc(F)cc3O)c2)cc(NC(=O)Nc2c(Cl)cncc2Cl)c1=O | – | 202 nM | 1.3 nM | – | – | – |
| CCn1nc(-c2cccc(-c3cccc(C(=O)NCCC4CCCN4C)c3)c2)cc(NC(=O)Nc2c(Cl)cncc2Cl)c1=O (stereo unspecified) | 2 nM | 70 nM | 0.19 nM | – | 5 nM | inhibition in vivo at 0.1 mg/kg [12]: 70%; inhibition in vivo at 0.1 mg/kg [11]: 57% |
| CCn1nc(-c2cccc(-c3cc(C(=O)NC4CC4)cc(C(=O)NC4CC4)c3)c2)cc(NC(=O)Nc2c(Cl)cncc2Cl)c1=O | 324 nM | – | 0.4 nM | > 1000 nM | > 1000 nM | inhibition in vivo at 0.3 mg/kg [13]: 27%; inhibition in vivo at 0.025 mg/kg [10]: 54% |
| CCn1nc(-c2cccc(-c3cccc(CC(=O)NCCCCCCCN(C)CCO)c3)c2)cc(NC(=O)Nc2c(Cl)cncc2Cl)c1=O | 28 nM | 525 nM | 4.9 nM | 459 nM | 59 nM | – |
| CCn1nc(-c2cccc(-c3ccc(C(N)=O)cc3)c2)cc(NC(=O)Nc2c(Cl)cncc2Cl)c1=O | – | 120 nM | 0.2 nM | – | – | – |
| CCn1nc(-c2cccc(-c3cccc(C(=O)O)c3)c2)cc(NC(=O)Nc2c(Cl)cncc2Cl)c1=O | 17 nM | – | 2.17 nM | 222 nM | 270 nM | metabolised at 20 min [9]: 9% |
| CCn1nc(-c2cccc(-c3cc(C#N)cc(C(=O)NC4CC4)c3)c2)cc(NC(=O)Nc2c(Cl)cncc2Cl)c1=O | 634 nM | – | 0.19 nM | > 1000 nM | > 1000 nM | – |
| CCn1nc(-c2cccc(-c3ccc(F)c(C(=O)O)c3)c2)cc(NC(=O)Nc2c(Cl)cncc2Cl)c1=O | – | – | 26.3 nM | – | – | – |
| CCn1nc(-c2cccc(-c3cc(C(=O)O)ccc3F)c2)cc(NC(=O)Nc2c(Cl)cncc2Cl)c1=O | – | – | 6.6 nM | – | – | – |
| CCn1nc(-c2cccc(-c3cc(OCC4CC4)cc(C(=O)NCCN4CCCCC4)c3)c2)cc(NC(=O)Nc2c(Cl)cncc2Cl)c1=O | 81 nM | – | 0.88 nM | > 1000 nM | > 1000 nM | inhibition in vivo at 0.025 mg/kg [10]: 60% |
| CCn1nc(-c2cccc(-c3cccc(CC(=O)O)c3)c2)cc(NC(=O)Nc2c(Cl)cncc2Cl)c1=O | 5 nM | 190 nM | 0.54 nM | 263 nM | 434 nM | inhibition in vivo at 1 mg/kg [1]: 66%; inhibition in vivo at 1 mg/kg [8]: 16%; metabolised at 20 min [9]: 56% |
| CCn1nc(-c2cccc(-c3cc(C(=O)NCCN4CCOCC4)cc(C(=O)NC4CC4)c3)c2)cc(NC(=O)Nc2c(Cl)cncc2Cl)c1=O | > 1000 nM | – | – | > 1000 nM | > 1000 nM | inhibition in vivo at 0.025 mg/kg [10]: 55%; inhibition in vivo at 0.1 mg/kg [11]: 29% |
| CCn1nc(-c2cccc(-c3ccccc3C(=O)O)c2)cc(NC(=O)Nc2c(Cl)cncc2Cl)c1=O | – | – | 10.3 nM | – | – | – |
